Drawing on ChEMBL document CHEMBL3739279, “Fluorinated betulinic acid derivatives and evaluation of their anti-HIV activity” (Bioorg Med Chem Lett, 2016), this text covers CC50 and EC50 for 10 molecules.

Each structure is given as a SMILES string. A value given as a limit tells only on which side of the number the result lay.

One may read the CC50 as the concentration that lowers cell viability or growth by half. The term EC50 denotes the concentration giving half of the maximal effect. The low end stands for greater potency, the high end for weaker potency.

A short description of data set [1]: Cytotoxicity against human MT4 cells by cell-titer Glo assay. In kind it is cell-based. A digest of the protocol: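 MT4 cells cultured in parallel with antiviral cultures; viability read by luminescent ATP quantitation (CellTiter-Glo). CC50 = concentration reducing viability by 50%.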
Data set [2] has as its system Human immunodeficiency virus 1. The data set is described as follows: Antiviral activity against HIV-1 NL4-3 infected in MT4 cells assessed inhibition of viral replication measured on day 4 postinfection by ELISA. Format: functional, organism-based. Particulars: Human immunodeficiency virus 1, NL4-3, MT4, 96 h. An outline of the steps:
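MT4 cells infected with HIV-1 NL4-3 at MOI 0.001 in presence of graded compound concentrations; fresh compound-containing medium added 48 h post-infection to sustain growth. Viral replication read on day 4 by p24 ELISA; EC50 = concentration giving 50% inhibition of replication.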
(In general: In an ELISA, binding on a coated surface is turned into a signal by an enzyme label.)

As to `C=C(C)[C@@H]1CC[C@]2(C(=O)O)CC[C@]3(C)[C@H](CC[C@@H]4[C@@]5(C)C[C@@H](F)[C@H](OC(=O)CC(C)(C)C(=O)O)C(C)(C)[C@@H]5CC[C@]43C)[C@@H]12`, the CC50 in data set [1] is more than 17 µM. In data set [2], this molecule registered an EC50 of more than 17 µM.

Turning to `C=C(C)[C@@H]1CC[C@]2(C(=O)OCCC3CC3)CC[C@]3(C)[C@H](CC[C@@H]4[C@@]5(C)C[C@@H](F)[C@H](OC(=O)CC(C)(C)C(=O)O)C(C)(C)[C@@H]5CC[C@]43C)[C@@H]12`, the CC50 in data set [1] is more than 6 µM. Besides, it took 1.1 µM to reach a half-maximal effect in data set [2] (EC50).

As for `C=C(C)[C@@H]1CC[C@]2(C(=O)O)CC[C@]3(C)[C@H](CC[C@@H]4[C@@]5(C)CC[C@H](OC(=O)CC(C)(C)C(=O)O)C(C)(C)[C@@H]5CC[C@]43C)[C@@H]12` [BEVIRIMAT], in data set [1], the CC50 was more than 17 µM. In data set [2], the EC50 worked out at 0.075 µM.

The molecule `C=C(CC(F)(F)F)[C@@H]1CC[C@]2(C(=O)O)CC[C@]3(C)[C@H](CC[C@@H]4[C@@]5(C)CC[C@H](OC(=O)CC(C)(C)C(=O)O)C(C)(C)[C@@H]5CC[C@]43C)[C@@H]12` came in with a 50% cytotoxic concentration (CC50) in data set [1] of more than 6 µM. This molecule also had an EC50 in data set [2] of 0.097 µM.

`C=C(C)[C@@H]1CC[C@]2(C(=O)OC)CC[C@]3(C)[C@H](CC[C@@H]4[C@@]5(C)C[C@@H](F)[C@H](OC(=O)CC(C)(C)C(=O)O)C(C)(C)[C@@H]5CC[C@]43C)[C@@H]12` came in with a half-maximal cytotoxic concentration (CC50) in data set [1] of more than 16 µM. Further, the EC50 in data set [2] was more than 16 µM.

Take `C=C(C)[C@@H]1CC[C@]2(C(=O)OCC3CCC(F)(F)CC3)CC[C@]3(C)[C@H](CC[C@@H]4[C@@]5(C)CC[C@H](OC(=O)CC(C)(C)C(=O)O)C(C)(C)[C@@H]5CC[C@]43C)[C@@H]12`: the CC50 in data set [1] is more than 6 µM. Also, the midpoint of the response in data set [2], the EC50, lay at 0.31 µM.

Take `C=C(C)[C@@H]1CC[C@]2(C(=O)O)CC[C@]3(C)[C@H](CC[C@@H]4[C@@]5(C)CC[C@H](OC(=O)C(F)(F)C(F)(F)C(=O)O)C(C)(C)[C@@H]5CC[C@]43C)[C@@H]12`: the CC50 in data set [1] was more than 6 µM. For the same molecule, the EC50 in data set [2] was more than 6 µM.

Regarding `C=C(C)[C@@H]1CC[C@]2(C(=O)OCCc3cccc(C(F)(F)F)c3)CC[C@]3(C)[C@H](CC[C@@H]4[C@@]5(C)CC[C@H](OC(=O)CC(C)(C)C(=O)O)C(C)(C)[C@@H]5CC[C@]43C)[C@@H]12`, the CC50 in data set [1] was more than 5 µM. In data set [2], the response was half-maximal at 3 µM (EC50).

`C=C(C)[C@@H]1CC[C@]2(C(=O)OC)CC[C@]3(C)[C@H](CC[C@@H]4[C@@]5(C)C[C@@H](C(F)(F)F)[C@H](OC(=O)CC(C)(C)C(=O)O)C(C)(C)[C@@H]5CC[C@]43C)[C@@H]12` registered a CC50 in data set [1] of more than 6 µM. Also, the EC50 in data set [2] is more than 6 µM.

Molecule `C=C(C)[C@@H]1CC[C@]2(C(=O)O)CC[C@]3(C)[C@H](CC[C@@H]4[C@@]5(C)CC[C@H](OC(=O)C(F)(F)C(F)(F)C(F)(F)C(=O)O)C(C)(C)[C@@H]5CC[C@]43C)[C@@H]12` registered a CC50 in data set [1] of more than 6 µM. The EC50 in data set [2] was more than 6 µM.
